In ChEMBL document CHEMBL3046020, “Enantioselectivity in the phytotoxicity of herbicide imazethapyr” (2009):

Assays:
Zea mays [1] = assay: Phytotoxicity in Zea mays (maize) assessed as shoot dry weight assessed per 10 plants at 400 ug/L measured 5 days post compound treatment (reference value: 101.2 +/- 4.5 mg); format: functional
Zea mays [2] = assay: Phytotoxicity in Zea mays (maize) assessed as shoot height at 800 ug/L measured 5 days post compound treatment (reference value: 6.89 +/- 0.30 cm); format: functional
Zea mays [3] = assay: Phytotoxicity in Zea mays (maize) assessed as root dry weight assessed per 10 plants at 200 ug/L measured 5 days post compound treatment (reference value: 42.8 +/- 0.7 mg); format: functional
Zea mays [4] = assay: Phytotoxicity in Zea mays (maize) assessed as root dry weight assessed per 10 plants at 100 ug/L measured 5 days post compound treatment (reference value: 42.8 +/- 0.7 mg); format: functional
Zea mays [5] = assay: Phytotoxicity in Zea mays assessed (maize) as total root length measured per plant at 400 ug/L measured 5 days post compound treatment (reference value: 12.32 +/- 1.46 cm); format: functional
Zea mays [6] = assay: Phytotoxicity in Zea mays (maize) assessed as shoot height at 200 ug/L measured 5 days post compound treatment (reference value: 6.89 +/- 0.30 cm); format: functional
Zea mays [7] = assay: Phytotoxicity in Zea mays (maize) assessed as shoot height at 100 ug/L measured 5 days post compound treatment (reference value: 6.89 +/- 0.30 cm); format: functional
Zea mays [8] = assay: Phytotoxicity in Zea mays (maize) assessed as shoot height at 400 ug/L measured 5 days post compound treatment (reference value: 6.89 +/- 0.30 cm); format: functional
Zea mays [9] = assay: Phytotoxicity in Zea mays (maize) assessed as shoot dry weight assessed per 10 plants at 100 ug/L measured 5 days post compound treatment (reference value: 101.2 +/- 4.5 mg); format: functional
Zea mays [10] = assay: Effect on root volume in Zea mays (maize) seedlings at 100 to 800 ug/L; format: functional, organism-based
Procedure, shortened: (§1)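 Maize seedlings were grown in a chamber (12 h light, 10,000 lx, 25/20 °C, 60% RH) for five days under graded levels of S-(+)-, R-(-)- or racemic IM. Root diameter, volume, surface area and tip number were measured per plant with an automatic root scanner. Values are means ± SD of three replicates of 10 randomly selected seedlings each.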

Zea mays [11] = assay: Effect on root surface area in Zea mays (maize) seedlings at 100 to 800 ug/L; format: functional, organism-based; procedure, shortened: as §1
Zea mays [12] = assay: Reduction in root tips in Zea mays (maize) seedlings at 100 to 800 ug/L; format: functional, organism-based; procedure, shortened: as §1
Zea mays [13] = assay: Phytotoxicity in Zea mays assessed (maize) as total root length measured per plant at 800 ug/L measured 5 days post compound treatment (reference value: 12.32 +/- 1.46 cm); format: functional
Zea mays [14] = assay: Reduction of root hair growth in Zea mays (maize) seedlings at 400 ug/L measured 48 hr post dose by microscopy; format: functional, organism-based
Procedure, shortened: (§2)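 Maize seedlings with primary roots about 2 mm long were moved to 0 or 400 µg L-1 S-(+)-, R-(-)- or racemic IM solution. After 48 h, root tips (border cells) and the densest root-hair zone were examined and photographed under a light microscope. Growth chamber: 12 h light, 25/20 °C, 60% RH.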

Zea mays [15] = assay: Phytotoxicity in Zea mays (maize) assessed as shoot dry weight assessed per 10 plants at 800 ug/L measured 5 days post compound treatment (reference value: 101.2 +/- 4.5 mg); format: functional
Zea mays [16] = assay: Phytotoxicity in Zea mays (maize) assessed as root dry weight assessed per 10 plants at 800 ug/L measured 5 days post compound treatment (reference value: 42.8 +/- 0.7 mg); format: functional
Zea mays [17] = assay: Phytotoxicity in Zea mays (maize) assessed as root dry weight assessed per 10 plants at 400 ug/L measured 5 days post compound treatment (reference value: 42.8 +/- 0.7 mg); format: functional
Zea mays [18] = assay: Phytotoxicity in Zea mays assessed (maize) as total root length measured per plant at 200 ug/L measured 5 days post compound treatment (reference value: 12.32 +/- 1.46 cm); format: functional
Zea mays [19] = assay: Phytotoxicity in Zea mays (maize) assessed as shoot dry weight assessed per 10 plants at 200 ug/L measured 5 days post compound treatment (reference value: 101.2 +/- 4.5 mg); format: functional
Zea mays [20] = assay: Increase in root diameter in Zea mays (maize) seedlings at 100 to 800 ug/L; format: functional, organism-based; procedure, shortened: as §1
Zea mays [21] = assay: Phytotoxicity in Zea mays (maize) assessed as total root length measured per plant at 100 ug/L measured 5 days post compound treatment (reference value: 12.32 +/- 1.46 cm); format: functional
Zea mays [22] = assay: Induction of ultrastructure damage of root tip statocytes in Zea mays (maize) seedlings assessed as reduction in starch grain size at 400 ug/L measured 48 hr post dose by transmission electron microscopy; format: functional, organism-based
Procedure, shortened: (§3)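 Maize seeds surface-sterilized in 10% NaOCl for 10 min, soaked 12 h, germinated on moist gauze. Root-tip sections of 1-3 mm were fixed in 4% glutaraldehyde, postfixed in OsO4 and embedded in Spurr's resin. 80 nm sections were viewed by TEM at 60 kV.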

Zea mays [23] = assay: Reduction in root tips in Zea mays (maize) seedlings at 100 ug/L; format: functional, organism-based; procedure, shortened: as §1
Zea mays [24] = assay: Induction of ultrastructure damage of root tip statocytes in Zea mays (maize) seedlings at 400 ug/L measured 48 hr post dose by transmission electron microscopy; format: functional, organism-based; procedure, shortened: as §3
Zea mays [25] = assay: Reduction of sloughing of border cells from root tips in Zea mays (maize) seedlings at 400 ug/L measured 48 hr post dose by microscopy; format: functional, organism-based; procedure, shortened: as §2
Zea mays [26] = assay: Induction of ultrastructure damage of root tip statocytes in Zea mays seedlings (maize) assessed as dictyosomers swelling at 400 ug/L measured 48 hr post dose by transmission electron microscopy; format: functional, organism-based; procedure, shortened: as §3
Zea mays [27] = assay: Induction of ultrastructure damage of root tip statocytes in Zea mays (maize) seedlings assessed as induction of cell wall thickening at 400 ug/L measured 48 hr post dose by transmission electron microscopy; format: functional, organism-based; procedure, shortened: as §3
Zea mays [28] = assay: Induction of ultrastructure damage of root tip statocytes in Zea mays (maize) seedlings assessed as destruction of mitochondria envelope membranes at 400 ug/L measured 48 hr post dose by transmission electron microscopy; format: functional, organism-based; procedure, shortened: as §3
Zea mays [29] = assay: Induction of ultrastructure damage of root tip statocytes in Zea mays (maize) seedlings assessed as reduction in organelle size at 400 ug/L measured 48 hr post dose by transmission electron microscopy; format: functional, organism-based; procedure, shortened: as §3
Zea mays [30] = assay: Effect on cell organelles in root tip statocytes in Zea mays (maize) seedlings at 400 ug/L measured 48 hr post dose by transmission electron microscopy; format: functional, organism-based; procedure, shortened: as §3

CCc1cnc(C2=NC(C)(C(C)C)C(=O)N2)c(C(=O)O)c1 (racemic) [IMAZETHAPYR]
Activity (Zea mays [1]): 83.3 mg | Activity (Zea mays [2]): 4 cm | Activity (Zea mays [3]): 34.6 mg | Activity (Zea mays [4]): 36.1 mg | Activity (Zea mays [5]): 5.5 cm | Activity (Zea mays [6]): 6.2 cm | Activity (Zea mays [7]): 6.3 cm | Activity (Zea mays [8]): 4.6 cm | Activity (Zea mays [9]): 92.4 mg | Activity (Zea mays [10]): Toxic | Activity (Zea mays [11]): Toxic | Activity (Zea mays [12]): Toxic | Activity (Zea mays [13]): 5.2 cm | Activity (Zea mays [14]): Non-toxic | Activity (Zea mays [15]): 73.4 mg | Activity (Zea mays [16]): 29 mg | Activity (Zea mays [17]): 26.4 mg | Activity (Zea mays [18]): 7.4 cm | Activity (Zea mays [19]): 107.8 mg | Activity (Zea mays [20]): Toxic | Activity (Zea mays [21]): 8.1 cm

CCc1cnc(C2=N[C@](C)(C(C)C)C(=O)N2)c(C(=O)O)c1 [R-(-)-IMAZETHAPYR]
Activity (Zea mays [1]): 61.4 mg | Activity (Zea mays [2]): 3.4 cm | Activity (Zea mays [3]): 30.5 mg | Activity (Zea mays [22]): Toxic | Activity (Zea mays [4]): 33.8 mg | Activity (Zea mays [23]): Toxic | Activity (Zea mays [24]): Toxic | Activity (Zea mays [5]): 4.9 cm | Activity (Zea mays [6]): 5.9 cm | Activity (Zea mays [7]): 6.2 cm | Activity (Zea mays [25]): Toxic | Activity (Zea mays [8]): 3.9 cm | Activity (Zea mays [26]): Toxic | Activity (Zea mays [9]): 90.3 mg | Activity (Zea mays [27]): Toxic | Activity (Zea mays [10]): Toxic | Activity (Zea mays [11]): Toxic | Activity (Zea mays [12]): Toxic | Activity (Zea mays [13]): 4.8 cm | Activity (Zea mays [14]): Toxic | Activity (Zea mays [15]): 57.1 mg | Activity (Zea mays [16]): 25.2 mg | Activity (Zea mays [17]): 25.7 mg | Activity (Zea mays [28]): Toxic | Activity (Zea mays [18]): 6.4 cm | Activity (Zea mays [29]): Toxic | Activity (Zea mays [19]): 91.9 mg | Activity (Zea mays [20]): Toxic | Activity (Zea mays [21]): 7.7 cm

CCc1cnc(C2=N[C@@](C)(C(C)C)C(=O)N2)c(C(=O)O)c1 [S-(+)-IMAZETHAPYR]
Activity (Zea mays [1]): 85.4 mg | Activity (Zea mays [2]): 5.1 cm | Activity (Zea mays [3]): 35.1 mg | Activity (Zea mays [22]): Non-toxic | Activity (Zea mays [4]): 36.6 mg | Activity (Zea mays [23]): Non-toxic | Activity (Zea mays [24]): Non-toxic | Activity (Zea mays [5]): 7.2 cm | Activity (Zea mays [6]): 6.3 cm | Activity (Zea mays [7]): 6.5 cm | Activity (Zea mays [8]): 5.7 cm | Activity (Zea mays [9]): 100 mg | Activity (Zea mays [10]): Toxic | Activity (Zea mays [11]): Toxic | Activity (Zea mays [12]): Toxic | Activity (Zea mays [13]): 6.1 cm | Activity (Zea mays [14]): Non-toxic | Activity (Zea mays [15]): 75.6 mg | Activity (Zea mays [16]): 29.6 mg | Activity (Zea mays [17]): 30.3 mg | Activity (Zea mays [18]): 8.9 cm | Activity (Zea mays [19]): 101.3 mg | Activity (Zea mays [20]): Non-toxic | Activity (Zea mays [21]): 9.4 cm | Activity (Zea mays [30]): Non-toxic
